According to article PMC10246574 (International Journal of Nanomedicine, 2023):
Values after ≈ are worked out from the molar mass of the structure shown.

Legend:
[1] = Cytotoxicity by MTT assay in HaCaT cells; format: cell-based; conditions: human, HaCaT cells (immortalized epidermal keratinocytes)
In short: (§1)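 Thawed cells grown in DMEM with 10% v/v fetal calf serum, 1 mM L-glutamine, penicillin and streptomycin at 37 °C, 5% CO2. Seeded at 3 × 10^5 (HaCaT) or 3.5 × 10^5 (Hs68) cells/well for 24 h. Treated with oil at 0–100 µg/mL for 48 h. MTT (5 mg/mL solution) added for 4 h; formazan dissolved in DMSO; A578 and A630.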

[2] = Cytotoxicity by MTT assay in Hs68 cells; format: cell-based; conditions: human, Hs68 cells (foreskin fibroblasts)
In short: as §1

[3] = test system: chorio-allantoic membrane of fertilized hen's eggs; assay: Hen's egg chorio-allantoic membrane; conditions: for irritation score (IS): 30 µL applied, observed 300 s; for irritation category: from IS
In short: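 Fertilized hen's eggs (7–10 days) incubated at 37.5 ± 0.5 °C and 62.5 ± 7.5% humidity with rotation. Shell over the air cell opened, membrane moistened with saline and removed. 30 µL sample applied to the CAM. First hemorrhage, vascular lysis and coagulation timed over 300 s; IS = [(301−h)×5]/300 + [(301−l)×7]/300 + [(301−c)×9]/300. CAM also imaged at 0, 5 and 60 min. Controls: 1% w/v SLS and normal saline.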

[4] = test system: human skin; conditions: daily application under occlusive patch, human volunteers; cited from earlier work
[5] = test system: rabbit skin; conditions: rabbits, ref Acid (1987) [48], cited from earlier work

Row | Compound | IC20 at 48 h [1] [µg/mL] | viability at 48 h, 100 µg/mL [1] [%] | IC20 at 48 h [2] [µg/mL] | viability at 48 h, 100 µg/mL [2] [%] | irritation score (IS) [3] | irritation signs on CAM after 60 min of exposure ([3]; 60 min) | irritation category [3] | irritation of human skin [4] | primary irritation index (PII) ([5]; single insult occlusive patch test) | erythema ([5]; oleic acid after 24 h, palmitic acid after 2–24 h)
1 | CCCCCCCCCCCCCCCC(=O)O [palmitic acid] | 100 (≈ 390 µM) | 75.9 ± 3.5 | > 100 | > 90 | 0.0 ± 0.0 | vascular lysis was detected | no irritant effect | not found to be irritating | – | –
2 | CCCCC/C=C\C/C=C\CCCCCCCC(=O)O [linoleic acid] | 100 (≈ 357 µM) | 73.8 ± 5.8 | > 100 | > 90 | 0.0 ± 0.0 | – | no irritant effect | found to produce irritation | – | –
3 | CCCCCCCCCCCCOS(=O)(=O)[O-].[Na+] [SLS, sodium lauryl sulphate] | – | – | – | – | 12.5 ± 0.3 | – | severe irritation | – | – | –
4 | CCCCCCCC/C=C\CCCCCCCC(=O)O [oleic acid] | 100 (≈ 354 µM) | 82.2 ± 6.1 | > 100 | > 90 | 0.0 ± 0.0 | – | no irritant effect | not found to be irritating | 0.5 | moderate erythema
